Active and inactive are the calls of the source. The calls are words filed in the database; no cut-off is given here.
What was measured:
[1] = molecular target: Voltage-gated inwardly rectifying potassium channel KCNH2 (Homo sapiens, UniProt Q12809); assay: Inhibition of human ERG expressed in CHO cells at -80 mV holding potential after 3 mins by QPatch test; type: cell-based
[2] = Inhibition of CrtN in methicillin-resistant Staphylococcus aureus NRS70 assessed as reduction in staphyloxanthin levels after 48 hrs by spectrophotometric method-based pigment inhibition assay
[3] = Cmax in mouse at 2 mg/kg, iv administered as single dose by LC-MS/MS analysis; type: ADME, organism-based; design: dose 2 mg/kg, route intravenous; conditions: in vivo
[4] = Tmax in Sprague-Dawley rat at 10 mg/kg, po administered as single dose by LC-MS/MS analysis; type: ADME, organism-based; conditions: in vivo
[5] = system: Staphylococcus aureus; assay: In vivo anti-virulence activity against Staphylococcus aureus Newman infected in BALB/c mouse model assessed as reduction in bacterial load in heart at 0.2 mg bid for 3.5 days administered orally 6 hrs post infection by serial dilution method relative to vancomycin; type: functional; design: scale not given: the % may be the effect or the level left
Method in brief: (§1)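 Mice got 3.1 × 10^7 CFU S. aureus Newman by retro-orbital injection. Oral compound was given b.i.d. for 3.5 d, starting 6 h after infection. […] Log10 CFU was counted per kidney and per heart.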

[6] = Clearance in Sprague-Dawley rat at 5 mg/kg, iv administered as single dose by LC-MS/MS analysis; type: ADME, organism-based; conditions: in vivo
[7] = Cmax in mouse at 10 mg/kg, po administered as single dose by LC-MS/MS analysis; type: ADME, organism-based; design: dose 10 mg/kg, route oral; conditions: in vivo
[8] = system: Staphylococcus aureus; assay: In vivo anti-virulence activity against Staphylococcus aureus Mu50 infected in BALB/c mouse model assessed as reduction in bacterial load in kidney at 0.2 mg bid for 3.5 days administered orally 6 hrs post infection by serial dilution method relative to control; type: functional, organism-based
Method in brief: (§2)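 Mice were infected by retro-orbital injection with Mu50 (4.6 × 10^9 CFU) or NRS271 (3.5 × 10^8 CFU). Oral compound was given b.i.d. for 3.5 d, starting 6 h after infection. Log10 CFU was counted per kidney and per heart.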

[9] = system: Staphylococcus aureus; assay: In vivo anti-virulence activity against Staphylococcus aureus Newman infected in BALB/c mouse model assessed as reduction in bacterial load in heart at 0.1 mg bid for 3.5 days administered orally 6 hrs post infection by serial dilution method relative to vancomycin; type: functional; design: scale not given: the % may be the effect or the level left; method in brief: as §1
[10] = system: Staphylococcus aureus; assay: In vivo anti-virulence activity against methicillin-resistant Staphylococcus aureus Mu50 infected in BALB/c mouse model assessed as reduction in bacterial load in kidneys at 0.05 mg bid for 3.5 days administered intraperitoneally 6 hrs post infection by serial dilution method; type: functional; design: scale not given: the % may be the effect or the level left
[11] = molecular target: T1, 4,4'-diapophytoene desaturase (4,4'-diaponeurosporene-forming) (Staphylococcus aureus (strain Mu50 / ATCC 700699)) (UniProt Q99R76); conditions: Staphylococcus aureus subsp. aureus Mu50; 1 uM
T1 sequence (whole entry): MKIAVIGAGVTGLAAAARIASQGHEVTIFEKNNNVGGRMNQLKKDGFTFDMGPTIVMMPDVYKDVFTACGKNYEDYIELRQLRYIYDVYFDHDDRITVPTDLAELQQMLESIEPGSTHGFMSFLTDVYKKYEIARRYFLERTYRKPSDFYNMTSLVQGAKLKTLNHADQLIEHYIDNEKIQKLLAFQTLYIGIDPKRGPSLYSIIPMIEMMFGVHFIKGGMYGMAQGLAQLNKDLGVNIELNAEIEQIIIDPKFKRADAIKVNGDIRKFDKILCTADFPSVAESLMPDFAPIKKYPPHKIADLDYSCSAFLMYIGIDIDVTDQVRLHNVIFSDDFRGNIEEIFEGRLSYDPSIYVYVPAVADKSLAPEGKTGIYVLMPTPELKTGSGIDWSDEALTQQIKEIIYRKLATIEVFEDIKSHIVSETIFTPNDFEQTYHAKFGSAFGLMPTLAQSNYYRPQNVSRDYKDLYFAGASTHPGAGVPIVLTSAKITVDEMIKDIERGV

[12] = AUC (0 to 24 hrs) in mouse at 2 mg/kg, iv administered as single dose by LC-MS/MS analysis; type: ADME, organism-based; design: dose 2 mg/kg, time < 24 hr, route intravenous; conditions: in vivo
[13] = system: Staphylococcus aureus; assay: In vivo anti-virulence activity against Staphylococcus aureus Newman infected in BALB/c mouse model assessed as reduction in bacterial load in heart at 0.1 mg bid for 3.5 days administered orally 6 hrs post infection by serial dilution method relative to control; type: functional, organism-based; method in brief: as §1
[14] = system: Staphylococcus aureus; assay: In vivo anti-virulence activity against Staphylococcus aureus NRS271 infected in BALB/c mouse model assessed as reduction in bacterial load in kidney at 0.2 mg bid for 3.5 days administered orally 6 hrs post infection by serial dilution method relative to control; type: functional, organism-based; method in brief: as §2
[15] = Inhibition of CrtN in methicillin-resistant Staphylococcus aureus XN108 assessed as reduction in staphyloxanthin levels after 48 hrs by spectrophotometric method-based pigment inhibition assay
[16] = system: Pseudomonas aeruginosa; assay: Antibacterial activity against Pseudomonas aeruginosa after 24 hrs by broth dilution method; type: functional
[17] = system: Staphylococcus aureus; assay: In vivo anti-virulence activity against methicillin-resistant Staphylococcus aureus XN108 infected in BALB/c mouse model assessed as reduction in bacterial load in kidney at 0.1 mg bid for 3.5 days administered intraperitoneally 6 hrs post infection by serial dilution method relative to vancomycin; type: functional, organism-based
Method in brief: (§3)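 Mice infected retro-orbitally with S. aureus NF65Y (3.5 × 10^8 CFU) or XN108 (2.1 × 10^8 CFU). Test compound given i.p. b.i.d. starting 6 h post-infection. […] Log10 CFU per kidney and heart counted. Two-tailed Mann−Whitney test.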

[18] = molecular target: Cytochrome P450 2C9 (Homo sapiens, UniProt P11712); assay: Inhibition of CYP2C9 in human liver microsomes using diclofenac as substrate upto 10 uM after 10 mins in presence of NADPH by LC-MS/MS analysis; type: ADME
Cytochrome P450 2C9, sequence (P11712 whole entry): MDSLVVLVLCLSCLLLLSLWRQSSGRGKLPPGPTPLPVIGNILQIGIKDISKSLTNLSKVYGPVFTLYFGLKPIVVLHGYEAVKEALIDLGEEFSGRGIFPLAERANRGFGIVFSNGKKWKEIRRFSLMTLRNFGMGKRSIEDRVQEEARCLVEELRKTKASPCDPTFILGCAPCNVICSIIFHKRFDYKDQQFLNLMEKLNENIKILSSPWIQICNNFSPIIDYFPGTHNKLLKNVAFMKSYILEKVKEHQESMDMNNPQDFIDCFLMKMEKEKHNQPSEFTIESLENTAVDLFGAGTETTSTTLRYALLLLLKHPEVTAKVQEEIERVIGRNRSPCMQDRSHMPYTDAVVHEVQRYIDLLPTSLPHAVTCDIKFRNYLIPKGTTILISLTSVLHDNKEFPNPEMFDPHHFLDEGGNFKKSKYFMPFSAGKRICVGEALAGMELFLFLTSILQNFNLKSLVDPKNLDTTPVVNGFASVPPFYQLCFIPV

[19] = Inhibition of CrtN in methicillin-resistant Staphylococcus aureus LRSA202 assessed as reduction in staphyloxanthin levels after 48 hrs by spectrophotometric method-based pigment inhibition assay
[20] = system: Staphylococcus aureus; assay: Antibacterial activity against Staphylococcus aureus Newman after 24 hrs by broth dilution method; type: functional; conditions: Staphylococcus aureus, Newman, 24 h; read-out: MIC
[21] = system: Staphylococcus aureus; assay: In vivo anti-virulence activity against methicillin-resistant Staphylococcus aureus NF65Y infected in BALB/c mouse model assessed as reduction in bacterial load in kidney at 0.1 mg bid for 3.5 days administered intraperitoneally 6 hrs post infection by serial dilution method relative to linezolid; type: functional, organism-based; method in brief: as §3
[22] = system: Staphylococcus aureus; assay: In vivo anti-virulence activity against Staphylococcus aureus Newman in mouse lethal infection model assessed as host survival rate at 0.1 mg bid for 3.5 days administered intraperitoneally 6 hrs post infection and measured on day 8; type: functional
Method in brief: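 In a lethal sepsis model, mice (n=15) were challenged with 2 × 10^8 CFU S. aureus Newman. Animal survival was recorded daily through day 8.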

[23] = Cmax in Sprague-Dawley rat at 10 mg/kg, ip administered as single dose by LC-MS/MS analysis; type: ADME, organism-based; design: dose 10 mg/kg, route intraperitoneal; conditions: in vivo
[24] = Inhibition of CrtN in methicillin-resistant Staphylococcus aureus HS663 assessed as reduction in staphyloxanthin levels after 48 hrs by spectrophotometric method-based pigment inhibition assay
[25] = Tmax in Sprague-Dawley rat at 10 mg/kg, ip administered as single dose by LC-MS/MS analysis; type: ADME, organism-based; conditions: in vivo
[26] = AUC (0 to 24 hrs) in Sprague-Dawley rat at 10 mg/kg, ip administered as single dose by LC-MS/MS analysis; type: ADME, organism-based; design: dose 10 mg/kg, time < 24 hr, route intraperitoneal; conditions: in vivo

Voltage-gated inwardly rectifying potassium channel KCNH2, sequence (Q12809 whole entry): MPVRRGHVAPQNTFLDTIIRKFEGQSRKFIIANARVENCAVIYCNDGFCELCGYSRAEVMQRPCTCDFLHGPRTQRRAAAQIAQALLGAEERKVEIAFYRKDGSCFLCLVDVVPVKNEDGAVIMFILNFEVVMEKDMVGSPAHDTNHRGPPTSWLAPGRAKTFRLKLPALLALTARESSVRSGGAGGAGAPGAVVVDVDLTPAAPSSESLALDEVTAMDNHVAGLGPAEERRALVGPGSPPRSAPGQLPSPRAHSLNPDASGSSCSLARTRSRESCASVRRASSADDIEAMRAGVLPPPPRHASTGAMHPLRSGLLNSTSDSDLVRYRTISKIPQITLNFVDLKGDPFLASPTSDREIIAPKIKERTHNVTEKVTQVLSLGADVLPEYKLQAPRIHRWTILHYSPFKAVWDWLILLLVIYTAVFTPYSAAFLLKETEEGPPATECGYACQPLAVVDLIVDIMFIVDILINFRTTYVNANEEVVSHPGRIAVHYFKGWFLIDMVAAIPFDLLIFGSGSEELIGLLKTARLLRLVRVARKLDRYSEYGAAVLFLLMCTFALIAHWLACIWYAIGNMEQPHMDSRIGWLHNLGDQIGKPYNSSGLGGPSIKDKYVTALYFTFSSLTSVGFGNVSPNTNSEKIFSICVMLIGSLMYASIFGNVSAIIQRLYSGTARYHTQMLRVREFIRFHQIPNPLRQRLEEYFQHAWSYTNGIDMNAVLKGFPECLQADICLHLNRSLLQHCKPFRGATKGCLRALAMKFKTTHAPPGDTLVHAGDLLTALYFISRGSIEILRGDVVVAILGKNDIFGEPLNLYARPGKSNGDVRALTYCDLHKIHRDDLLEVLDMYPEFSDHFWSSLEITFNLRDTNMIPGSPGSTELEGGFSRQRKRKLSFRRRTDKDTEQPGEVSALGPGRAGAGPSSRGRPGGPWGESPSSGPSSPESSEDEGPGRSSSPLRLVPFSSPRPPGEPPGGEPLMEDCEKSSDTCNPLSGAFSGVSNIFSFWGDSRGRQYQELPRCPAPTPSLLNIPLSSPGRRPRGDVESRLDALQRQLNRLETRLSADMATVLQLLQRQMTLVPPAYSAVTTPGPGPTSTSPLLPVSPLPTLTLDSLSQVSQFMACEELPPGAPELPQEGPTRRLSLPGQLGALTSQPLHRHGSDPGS

For CN(C/C=C/c1ccc(-c2ccccc2)cc1)Cc1cccc2cc[nH]c12.Cl, the IC50 [1] was > 40000 nM.

With CN(C/C=C/c1ccc(-c2ccccc2)cc1)Cc1coc2ccccc12.Cl the IC50 [2] was 1.7 nM, the Cmax [3] was 2230 ng/mL and the Tmax [4] was 2 h. The Activity [5] was >55.3%, the clearance [6] was 29.2 mL/min/kg and the Cmax [7] was 801 ng/mL. The Activity [8] was “Active”, the Activity [9] was >55.3% and the Activity [10] was >91.8%. The Survival [11] was 2.7%, the AUC(0-t) at 24 h [12] was 1.07 µg·h/mL and the Activity [13] was “inactive”. For the same compound, the Activity [14] was “Active”, the IC50 [15] was 0.2 nM and the MIC [16] was > 500 µg/mL. The Activity [17] was “Active”, the IC50 [18] was > 10000 nM and the IC50 [19] was 1.6 nM. For the same compound, the MIC [20] was > 500 µg/mL, the Activity [21] was “Active” and the Survival [22] was >70%. The Cmax [23] was 130000 ng/mL, the IC50 [24] was 0.02 nM and the Tmax [25] was 3 h. For the same compound, the AUC(0-t) at 24 h [26] was 975 µg·h/mL.

Reference: ChEMBL document CHEMBL4024779, “Novel Terminal Bipheny-Based Diapophytoene Desaturases (CrtN) Inhibitors as Anti-MRSA/VISR/LRSA Agents with Reduced hERG Activity” (J Med Chem, 2018)
